Test results taken from ChEMBL document CHEMBL5058577, “EUbOPEN Chemogenomics Library 2 (Multiplex)” (2022).

Test system: HEK-293T
Experiment: Multiplex assay against HEK293T
Assay type: toxicity, cell-based
Conditions: human
Method in brief: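 Live cells were stained at seeding with Hoechst33342, BioTracker Green Microtubule Cytoskeleton Dye, MitoTracker Red and Annexin V Alexa Fluor 680, then imaged on a CQ1 microscope at 37°C and 5% CO2 after compound addition. CellPathfinder machine-learning gating split cells into Hoechst high-intensity objects or normal cells. Normal cells were split into healthy, pyknosed or fragmented nuclei, and pyknosed cells into mitotic or apoptotic. Tubulin, mitochondrial-mass and membrane-permeability phenotypes are per cents of healthy-nucleus cells.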

[1] = 12 h, 1 µM, compound concentration 1 uM, replicate 1
[2] = 12 h, 1 µM, compound concentration 1 uM, replicate 2
[3] = 12 h, 10 µM, compound concentration 10 uM, replicate 1
[4] = 12 h, 10 µM, compound concentration 10 uM, replicate 2
[5] = 24 h, 1 µM, compound concentration 1 uM, replicate 1
[6] = 24 h, 1 µM, compound concentration 1 uM, replicate 2
[7] = 24 h, 10 µM, compound concentration 10 uM, replicate 1
[8] = 24 h, 10 µM, compound concentration 10 uM, replicate 2
[9] = 48 h, 1 µM, compound concentration 1 uM, replicate 1
[10] = 48 h, 1 µM, compound concentration 1 uM, replicate 2
[11] = 48 h, 10 µM, compound concentration 10 uM, replicate 1
[12] = 48 h, 10 µM, compound concentration 10 uM, replicate 2

Cc1sc2c(c1C)C(c1ccc(Cl)cc1)=N[C@@H](CC(=O)NCCCCCCCCNC(=O)COc1cccc3c1C(=O)N(C1CCC(=O)NC1=O)C3=O)c1nnc(C)n1-2 (stereo not given in full)
Population Apoptotic (%) [1]: 66%
Population Fragmented Nuclei (%) [1]: 5%
Population Healthy Nuclei (%) [1]: 55%
Population Hoechst High Intensity Objects (%) [1]: 9%
Population Membrane Permeable-Phenotype (%) [1]: 0%
Population Mitochondria Different-Phenotype (%) [1]: 73%
Population Mitotic Cells (%) [1]: 33%
Population Normal (%) [1]: 90%
Population Pyknosed Nuclei (%) [1]: 39%
Population Tubulin-Different-Phenotype (%) [1]: 49%
Total Cell Count [1]: 175
Population Apoptotic (%) [2]: 62%
Population Fragmented Nuclei (%) [2]: 6%
Population Healthy Nuclei (%) [2]: 69%
Population Hoechst High Intensity Objects (%) [2]: 30%
Population Mitochondria Different-Phenotype (%) [2]: 91%
Population Mitotic Cells (%) [2]: 37%
Population Normal (%) [2]: 69%
Population Pyknosed Nuclei (%) [2]: 24%
Population Tubulin-Different-Phenotype (%) [2]: 59%
Total Cell Count [2]: 205
Population Apoptotic (%) [3]: 60%
Population Fragmented Nuclei (%) [3]: 9%
Population Healthy Nuclei (%) [3]: 67%
Population Hoechst High Intensity Objects (%) [3]: 14%
Population Membrane Permeable-Phenotype (%) [3]: 0%
Population Mitochondria Different-Phenotype (%) [3]: 75%
Population Mitotic Cells (%) [3]: 39%
Population Normal (%) [3]: 85%
Population Pyknosed Nuclei (%) [3]: 23%
Population Tubulin-Different-Phenotype (%) [3]: 23%
Total Cell Count [3]: 363
Population Apoptotic (%) [4]: 53%
Population Fragmented Nuclei (%) [4]: 8%
Population Healthy Nuclei (%) [4]: 66%
Population Hoechst High Intensity Objects (%) [4]: 37%
Population Mitochondria Different-Phenotype (%) [4]: 87%
Population Mitotic Cells (%) [4]: 46%
Population Normal (%) [4]: 62%
Population Pyknosed Nuclei (%) [4]: 24%
Population Tubulin-Different-Phenotype (%) [4]: 39%
Total Cell Count [4]: 315
Population Apoptotic (%) [5]: 51%
Population Fragmented Nuclei (%) [5]: 7%
Population Healthy Nuclei (%) [5]: 61%
Population Hoechst High Intensity Objects (%) [5]: 6%
Population Membrane Permeable-Phenotype (%) [5]: 0%
Population Mitochondria Different-Phenotype (%) [5]: 58%
Population Mitotic Cells (%) [5]: 48%
Population Normal (%) [5]: 93%
Population Pyknosed Nuclei (%) [5]: 31%
Population Tubulin-Different-Phenotype (%) [5]: 22%
Total Cell Count [5]: 261
Population Apoptotic (%) [6]: 67%
Population Fragmented Nuclei (%) [6]: 6%
Population Healthy Nuclei (%) [6]: 70%
Population Hoechst High Intensity Objects (%) [6]: 30%
Population Mitochondria Different-Phenotype (%) [6]: 83%
Population Mitotic Cells (%) [6]: 32%
Population Normal (%) [6]: 69%
Population Pyknosed Nuclei (%) [6]: 23%
Population Tubulin-Different-Phenotype (%) [6]: 31%
Total Cell Count [6]: 231
Population Apoptotic (%) [7]: 52%
Population Fragmented Nuclei (%) [7]: 11%
Population Healthy Nuclei (%) [7]: 64%
Population Hoechst High Intensity Objects (%) [7]: 12%
Population Membrane Permeable-Phenotype (%) [7]: 0%
Population Mitochondria Different-Phenotype (%) [7]: 64%
Population Mitotic Cells (%) [7]: 47%
Population Normal (%) [7]: 87%
Population Pyknosed Nuclei (%) [7]: 24%
Population Tubulin-Different-Phenotype (%) [7]: 19%
Total Cell Count [7]: 397
Population Apoptotic (%) [8]: 57%
Population Fragmented Nuclei (%) [8]: 9%
Population Healthy Nuclei (%) [8]: 60%
Population Hoechst High Intensity Objects (%) [8]: 39%
Population Mitochondria Different-Phenotype (%) [8]: 86%
Population Mitotic Cells (%) [8]: 42%
Population Normal (%) [8]: 60%
Population Pyknosed Nuclei (%) [8]: 30%
Total Cell Count [8]: 346
Population Apoptotic (%) [9]: 55%
Population Fragmented Nuclei (%) [9]: 7%
Population Healthy Nuclei (%) [9]: 58%
Population Hoechst High Intensity Objects (%) [9]: 2%
Population Membrane Permeable-Phenotype (%) [9]: 0%
Population Mitochondria Different-Phenotype (%) [9]: 56%
Population Mitotic Cells (%) [9]: 44%
Population Normal (%) [9]: 97%
Population Pyknosed Nuclei (%) [9]: 33%
Population Tubulin-Different-Phenotype (%) [9]: 30%
Total Cell Count [9]: 284
Population Apoptotic (%) [10]: 67%
Population Fragmented Nuclei (%) [10]: 9%
Population Healthy Nuclei (%) [10]: 65%
Population Hoechst High Intensity Objects (%) [10]: 15%
Population Mitochondria Different-Phenotype (%) [10]: 78%
Population Mitotic Cells (%) [10]: 32%
Population Normal (%) [10]: 84%
Population Pyknosed Nuclei (%) [10]: 25%
Population Tubulin-Different-Phenotype (%) [10]: 42%
Total Cell Count [10]: 289
Population Apoptotic (%) [11]: 48%
Population Fragmented Nuclei (%) [11]: 9%
Population Healthy Nuclei (%) [11]: 55%
Population Hoechst High Intensity Objects (%) [11]: 14%
Population Membrane Permeable-Phenotype (%) [11]: 0%
Population Mitochondria Different-Phenotype (%) [11]: 51%
Population Mitotic Cells (%) [11]: 51%
Population Normal (%) [11]: 85%
Population Pyknosed Nuclei (%) [11]: 35%
Population Tubulin-Different-Phenotype (%) [11]: 17%
Total Cell Count [11]: 403
Population Apoptotic (%) [12]: 65%
Population Fragmented Nuclei (%) [12]: 15%
Population Healthy Nuclei (%) [12]: 52%
Population Hoechst High Intensity Objects (%) [12]: 31%
Population Mitochondria Different-Phenotype (%) [12]: 76%
Population Mitotic Cells (%) [12]: 34%
Population Normal (%) [12]: 69%
Population Pyknosed Nuclei (%) [12]: 31%
Population Tubulin-Different-Phenotype (%) [12]: 31%
Total Cell Count [12]: 300
